Our source for the Activity and IC50 values is ChEMBL document CHEMBL1157970, “Quercetin as the active principle of Hypericum hircinum exerts a selective inhibitory activity against MAO-A: extraction, biological analysis, and computational study” (J Nat Prod, 2006).

The subject of experiment [1] is Mus musculus. The experiment in a line: Induction of behavioral effects in CD1 mouse at 10 mg/kg, ip by forced swimming test relative to carboxy methyl cellulose. It counts as functional, organism-based. The arrangement: dose 10 mg/kg. An outline of the steps:
(§1)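 Male CD1 mice, 25-28 g, n = 10 per group. Two-day protocol: 15-min pretest swim in a cylinder of 25 °C water. After 24 h, a 10-min videotaped test session 60 min after ip injection of drug suspended in 0.5% CMC, given at 0.01 mL/g. Immobility time is compared with naïve and CMC groups by two-way ANOVA and Duncan test, p < 0.05.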

Experiment [2] relates to Mus musculus. Kind of experiment: Increase in duration of immobility in CD1 mouse at 10 mg/kg, ip by forced swimming test relative to carboxy methyl cellulose. It is filed as functional, organism-based. Also noted: dose 10 mg/kg. In outline: as §1
Experiment [3] deals with T1, Amine oxidase [flavin-containing] A (Bos taurus, UniProt P21398).
T1 sequence (P21398 whole entry): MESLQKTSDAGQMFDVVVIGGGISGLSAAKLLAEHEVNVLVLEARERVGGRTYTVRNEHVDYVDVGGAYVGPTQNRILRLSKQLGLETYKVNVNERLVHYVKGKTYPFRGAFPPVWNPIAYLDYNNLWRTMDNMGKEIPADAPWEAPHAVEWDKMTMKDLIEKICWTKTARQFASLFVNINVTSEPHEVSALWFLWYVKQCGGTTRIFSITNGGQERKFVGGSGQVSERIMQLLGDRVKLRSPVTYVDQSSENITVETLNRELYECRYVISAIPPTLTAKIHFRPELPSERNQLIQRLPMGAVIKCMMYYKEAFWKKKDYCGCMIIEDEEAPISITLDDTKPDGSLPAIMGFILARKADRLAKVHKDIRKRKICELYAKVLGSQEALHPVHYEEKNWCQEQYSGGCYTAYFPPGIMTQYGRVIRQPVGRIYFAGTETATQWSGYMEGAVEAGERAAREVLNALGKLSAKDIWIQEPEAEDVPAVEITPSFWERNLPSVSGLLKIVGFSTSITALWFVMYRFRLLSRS
The experiment in a line: Inhibition of bovine MAO-A by fluorimetric method. An outline of the steps:
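Beef brain mitochondria (6 mg/mL) in K3PO4 buffer pH 7.4 with kynuramine substrate (four concentrations, 5 μM to 0.1 mM). Preincubated 30 min at 38 °C with 0.5 μM L-deprenyl to isolate MAO-A. Drug in DMSO; incubated 30 min at 38 °C, stopped with HClO4, supernatant into NaOH, read fluorimetrically. Means of three or more experiments run in duplicate.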

In experiment [4] the test system is Mus musculus. Kind of experiment: Increase in duration of immobility in CD1 mouse at 1 mg/kg, ip by forced swimming test relative to carboxy methyl cellulose. Also noted: dose 1 mg/kg. It counts as functional, organism-based. An outline of the steps: as §1
The subject of experiment [5] is Mus musculus. The experiment in a line: Effect on duration of immobility in CD1 mouse at 1 mg/kg, ip by forced swimming test relative to control. It counts as functional, organism-based. The arrangement: dose 1 mg/kg. In outline: as §1
The test system of experiment [6] is Mus musculus. The experiment in a line: Induction of behavioral effects in CD1 mouse at 1 mg/kg, ip by forced swimming test relative to control. It counts as functional, organism-based. Also noted: dose 1 mg/kg. An outline of the steps:
as §1

The subject of experiment [7] is Mus musculus. Kind of experiment: Induction of behavioral effects in CD1 mouse at 10 mg/kg, ip by forced swimming test relative to control. It is filed as functional, organism-based. The arrangement: dose 10 mg/kg. In outline: as §1
The subject of experiment [8] is Mus musculus. The experiment in a line: Increase in duration of immobility in CD1 mouse at 10 mg/kg, ip by forced swimming test relative to control. It is filed as functional, organism-based. Also noted: dose 10 mg/kg. In outline: as §1
In experiment [9] the test system is Mus musculus. The experiment in a line: Effect on duration of immobility in CD1 mouse at 1 mg/kg, ip by forced swimming test relative to carboxy methyl cellulose. It counts as functional, organism-based. The arrangement: dose 1 mg/kg. An outline of the steps:
as §1

Experiment [10] has as its system Mus musculus. Kind of experiment: Effect on duration of immobility in CD1 mouse at 10 mg/kg, ip by forced swimming test relative to carboxy methyl cellulose. The arrangement: dose 10 mg/kg. It counts as functional, organism-based. An outline of the steps: as §1
Experiment [11] deals with Mus musculus. The experiment in a line: Induction of behavioral effects in CD1 mouse at 1 mg/kg, ip by forced swimming test relative to carboxy methyl cellulose. It is filed as functional, organism-based. The arrangement: dose 1 mg/kg. In outline: as §1
In experiment [12] the test system is Mus musculus. Kind of experiment: Increase in duration of immobility in CD1 mouse at 1 mg/kg, ip by forced swimming test relative to control. It counts as functional, organism-based. The arrangement: dose 1 mg/kg. An outline of the steps:
as §1

For experiment [13], the system named is Mus musculus. The experiment in a line: Effect on duration of immobility in CD1 mouse at 10 mg/kg, ip by forced swimming test relative to control. The arrangement: dose 10 mg/kg. It is filed as functional, organism-based. An outline of the steps: as §1
Experiment [14] addresses T2, Amine oxidase [flavin-containing] B (Bos taurus, UniProt P56560).
T2 sequence (P56560 whole entry): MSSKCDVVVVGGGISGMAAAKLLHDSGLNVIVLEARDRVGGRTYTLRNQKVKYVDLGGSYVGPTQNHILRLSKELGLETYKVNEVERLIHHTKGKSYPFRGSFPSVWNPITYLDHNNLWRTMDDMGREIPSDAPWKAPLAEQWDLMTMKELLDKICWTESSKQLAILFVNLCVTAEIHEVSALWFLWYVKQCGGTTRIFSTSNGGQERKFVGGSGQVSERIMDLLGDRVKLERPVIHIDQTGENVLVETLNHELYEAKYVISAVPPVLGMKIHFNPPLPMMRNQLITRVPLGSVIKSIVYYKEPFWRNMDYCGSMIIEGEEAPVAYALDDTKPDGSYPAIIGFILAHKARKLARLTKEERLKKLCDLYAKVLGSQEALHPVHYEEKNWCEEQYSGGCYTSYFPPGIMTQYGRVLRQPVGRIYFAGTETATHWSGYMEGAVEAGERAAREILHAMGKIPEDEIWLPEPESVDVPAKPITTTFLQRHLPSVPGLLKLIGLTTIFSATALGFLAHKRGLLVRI
The experiment in a line: Inhibition of bovine MAO-B by fluorimetric method. An outline of the steps: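 Bovine brain mitochondria (6 mg/mL) in 0.25 M potassium phosphate buffer pH 7.4; preincubated 30 min at 38 °C with 0.05 μM clorgyline to isolate MAO-B. Kynuramine substrate at four levels, 5 μM to 0.1 mM; inhibitor added from DMSO; 30 min at 38 °C, stopped with HClO4, centrifuged, supernatant into 0.1 N NaOH, fluorimetric read-out. Means of ≥3 experiments in duplicate.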

The source made the active and inactive calls. No cut-off for these calls is given here.

On to `O=c1c(O)c(-c2ccc(O)c(O)c2)oc2cc(O)cc(O)c12` [QUERCETIN], for which the result in experiment [1], in [5], in experiment [6], in [7], in [9] and in experiment [10] was inactive. The outcome in experiment [11] and in [13] was inactive. In addition, the result in experiment [2], in experiment [4], in experiment [8] and in experiment [12] was Active. The IC50 turned out to be 0.01 µM in experiment [3] and 20 µM in [14].

As usually defined, the IC50 is the concentration at which inhibition is half-maximal.
